Reference: ChEMBL document CHEMBL1136767, “Novel nonimidazole histamine H3 receptor antagonists: 1-(4-(phenoxymethyl)benzyl)piperidines and related compounds” (J Med Chem, 2003)

Key:
[1] = target: Histamine H3 receptor (Mus musculus) (UniProt P58406); assay: In vivo effects in mice against H3 receptor on N6-methylhistamine levels in brain (following oral dosing of compound); assay type: functional, organism-based
Outline: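 Swiss mice fasted 24 h, dosed orally; decapitated 90 min later and cerebral cortex homogenized in ice-cold 0.4 M perchloric acid. Nτ-methylhistamine measured by radioimmunoassay.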

Histamine H3 receptor [2] = target: T1, Histamine H3 receptor (Homo sapiens, UniProt Q9Y5N1); assay: Displacement of [125I]iodoproxyfan from human histamine H3 receptor expressing CHO cells; assay type: cell-based
T1 sequence (Q9Y5N1 whole entry): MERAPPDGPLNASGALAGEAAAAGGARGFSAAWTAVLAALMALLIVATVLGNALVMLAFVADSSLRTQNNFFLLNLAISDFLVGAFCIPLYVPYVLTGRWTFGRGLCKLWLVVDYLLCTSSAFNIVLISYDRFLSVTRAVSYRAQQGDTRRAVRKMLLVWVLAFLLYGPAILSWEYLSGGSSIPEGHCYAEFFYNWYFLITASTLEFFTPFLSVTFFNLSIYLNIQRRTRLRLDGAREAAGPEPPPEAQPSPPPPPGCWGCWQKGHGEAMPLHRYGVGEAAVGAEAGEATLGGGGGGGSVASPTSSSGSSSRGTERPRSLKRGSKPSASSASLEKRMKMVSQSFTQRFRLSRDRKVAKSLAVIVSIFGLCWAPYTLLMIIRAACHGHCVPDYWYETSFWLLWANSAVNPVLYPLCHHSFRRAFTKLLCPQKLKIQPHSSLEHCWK

Histamine H3 receptor [3] = target: Histamine H3 receptor (Cavia porcellus, UniProt Q9JI35); assay: Potency at histamine H3 receptor subtype, was tested on guinea pig right ileum; assay type: tissue-based; conditions: read-out: pA2 (converted)
Sequence of Histamine H3 receptor (Cavia porcellus, UniProt Q9JI35) (Q9JI35 whole entry): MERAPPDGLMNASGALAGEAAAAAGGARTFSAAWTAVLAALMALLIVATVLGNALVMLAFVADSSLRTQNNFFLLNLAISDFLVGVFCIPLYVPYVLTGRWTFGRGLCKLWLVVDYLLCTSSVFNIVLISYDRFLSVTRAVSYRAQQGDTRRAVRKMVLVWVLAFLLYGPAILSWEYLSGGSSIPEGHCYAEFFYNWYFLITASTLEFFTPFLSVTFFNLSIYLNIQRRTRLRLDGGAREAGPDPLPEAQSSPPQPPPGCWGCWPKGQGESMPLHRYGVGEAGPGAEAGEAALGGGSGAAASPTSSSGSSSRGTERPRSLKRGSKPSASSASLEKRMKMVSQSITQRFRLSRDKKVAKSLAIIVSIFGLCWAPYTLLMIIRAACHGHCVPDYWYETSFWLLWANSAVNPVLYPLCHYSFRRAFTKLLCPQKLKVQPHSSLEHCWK

Histamine H2 receptor = Histamine H2 receptor (Cavia porcellus, UniProt P47747); assay: Potency at histamine H2 receptor subtype, was tested on guinea pig right atrium; assay type: tissue-based, Cardiac atrium; conditions: read-out: pA2 (converted)
Sequence of Histamine H2 receptor (P47747 whole entry): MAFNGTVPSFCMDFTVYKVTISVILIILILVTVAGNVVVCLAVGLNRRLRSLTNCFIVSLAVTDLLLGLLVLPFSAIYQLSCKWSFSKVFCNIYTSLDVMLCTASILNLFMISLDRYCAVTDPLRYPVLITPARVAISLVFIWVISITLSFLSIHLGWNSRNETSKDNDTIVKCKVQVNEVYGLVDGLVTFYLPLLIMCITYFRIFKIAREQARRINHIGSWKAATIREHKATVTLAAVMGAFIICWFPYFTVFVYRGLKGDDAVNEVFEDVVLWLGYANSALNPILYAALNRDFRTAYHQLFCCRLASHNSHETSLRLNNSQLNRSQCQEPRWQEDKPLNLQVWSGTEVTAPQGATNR

Histamine H1 receptor = Histamine H1 receptor (Cavia porcellus, UniProt P31389); assay: Potency at histamine H1 receptor subtype, was tested on guinea pig right ileum; assay type: tissue-based; conditions: read-out: pA2 (converted)
Sequence of Histamine H1 receptor (P31389 whole entry): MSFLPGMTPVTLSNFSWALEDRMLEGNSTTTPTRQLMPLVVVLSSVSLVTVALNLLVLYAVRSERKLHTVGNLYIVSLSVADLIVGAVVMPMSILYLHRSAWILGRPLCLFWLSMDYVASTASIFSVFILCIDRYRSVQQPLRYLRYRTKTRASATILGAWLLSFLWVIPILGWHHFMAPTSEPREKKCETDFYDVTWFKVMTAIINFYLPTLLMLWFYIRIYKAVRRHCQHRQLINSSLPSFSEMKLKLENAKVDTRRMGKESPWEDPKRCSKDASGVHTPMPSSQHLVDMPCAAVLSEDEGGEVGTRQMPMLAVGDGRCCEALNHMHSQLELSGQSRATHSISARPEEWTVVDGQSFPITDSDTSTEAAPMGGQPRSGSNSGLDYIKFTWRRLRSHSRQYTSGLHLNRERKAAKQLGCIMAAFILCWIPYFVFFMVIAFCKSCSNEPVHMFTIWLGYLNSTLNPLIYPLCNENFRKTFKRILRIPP

Histamine H3 receptor [4] = target: T1, Histamine H3 receptor; assay: biochemical
[5] = target: Histamine N-methyltransferase (Rattus norvegicus, UniProt Q01984); assay: Compound was tested against histamine N-methyl-transferase in rat brain [EC 2.1.1.8](relative weak affinity on rat enzyme); assay type: tissue-based
Sequence of Histamine N-methyltransferase (Q01984 whole entry): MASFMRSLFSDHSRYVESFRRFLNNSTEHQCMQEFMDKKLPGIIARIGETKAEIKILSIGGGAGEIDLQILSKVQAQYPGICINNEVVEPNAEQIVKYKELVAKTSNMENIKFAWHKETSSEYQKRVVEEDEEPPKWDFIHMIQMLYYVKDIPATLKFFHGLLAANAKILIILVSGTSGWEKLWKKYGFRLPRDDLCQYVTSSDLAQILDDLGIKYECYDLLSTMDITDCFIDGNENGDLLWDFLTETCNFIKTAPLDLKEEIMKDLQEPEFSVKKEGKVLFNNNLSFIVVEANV

Sequence of Histamine H3 receptor (Mus musculus) (P58406 whole entry): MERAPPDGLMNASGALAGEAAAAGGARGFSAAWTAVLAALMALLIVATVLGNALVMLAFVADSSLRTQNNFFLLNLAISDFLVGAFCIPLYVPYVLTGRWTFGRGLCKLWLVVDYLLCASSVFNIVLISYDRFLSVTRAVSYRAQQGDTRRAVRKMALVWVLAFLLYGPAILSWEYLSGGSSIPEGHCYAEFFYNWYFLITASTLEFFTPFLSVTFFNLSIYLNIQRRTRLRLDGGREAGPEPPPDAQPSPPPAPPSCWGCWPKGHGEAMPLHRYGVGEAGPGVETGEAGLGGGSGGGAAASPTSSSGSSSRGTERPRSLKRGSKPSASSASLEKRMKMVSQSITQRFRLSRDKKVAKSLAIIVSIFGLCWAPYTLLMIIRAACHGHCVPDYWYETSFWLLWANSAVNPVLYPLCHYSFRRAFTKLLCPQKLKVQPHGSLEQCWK

ED50 [1]	Ki (Histamine H3 receptor [2])	SMILES	also measured
1.9 mg/kg	87 nM	c1cc(CN2CCCCC2)ccc1COc1ccc2c(c1)CCC2	
0.24 mg/kg	87 nM	CC(=O)c1ccc(OCCCc2c[nH]cn2)cc1	
> 10 mg/kg	167 nM	Clc1ccc(OCc2ccc(CN3CCCCC3)cc2)cc1Cl	
> 10 mg/kg	42 nM	Cc1cc(OCc2ccc(CN3CCCCC3)cc2)ccc1Cl	
2.8 mg/kg	157 nM	O=C(c1ccc(OCc2ccc(CN3CCCCC3)cc2)cc1)C1CCCC1	Kb (Histamine H3 receptor [3]): 30.9 nM
30 mg/kg	890 nM	c1ccc(CCc2ccc(OCc3ccc(CN4CCCCC4)cc3)cc2)cc1	
3 mg/kg	253 nM	CC(C)c1ccc(OCc2ccc(CN3CCCCC3)cc2)cc1	
> 30 mg/kg	550 nM	c1ccc(COc2ccc(OCc3ccc(CN4CCCCC4)cc3)cc2)cc1	
1.9 mg/kg	26 nM	CC(=O)c1ccc(OCc2ccc(CN3CCCC3)cc2)cc1	Kb (Histamine H2 receptor): 7760 nM; Kb (Histamine H3 receptor [3]): 18.2 nM; Kb (Histamine H1 receptor): 9330 nM
20 mg/kg	334 nM	Cc1cccc(OCc2ccc(CN3CCCCC3)cc2)c1	
5 mg/kg	55 nM	C/C(=N\O)c1ccc(OCc2ccc(CN3CCCCC3)cc2)cc1	Kb (Histamine H2 receptor): 14100 nM; Kb (Histamine H3 receptor [3]): 85.1 nM; Kb (Histamine H1 receptor): 7940 nM
> 10 mg/kg	125 nM	FC(F)(F)c1ccc(OCc2ccc(CN3CCCCC3)cc2)cc1	
6.4 mg/kg	129 nM	CO/N=C(\C)c1ccc(OCc2ccc(CN3CCCCC3)cc2)cc1	Kb (Histamine H2 receptor): 3980 nM; Kb (Histamine H3 receptor [3]): 288 nM; Kb (Histamine H1 receptor): 3470 nM
5.9 mg/kg	66 nM	O=C(c1ccc(OCc2ccc(CN3CCCCC3)cc2)cc1)C1CC1	
3 mg/kg		CCCCCc1ccc(OCc2ccc(CN3CCCCC3)cc2)cc1	
3.4 mg/kg	91 nM	CCN(CC)Cc1ccc(COc2ccc(C(C)=O)cc2)cc1	
20 mg/kg	119 nM	COc1ccc(OCc2ccc(CN3CCCCC3)cc2)cc1	
1.8 mg/kg		Cc1ccc(OCc2ccc(CN3CCCCC3)cc2)cc1	
2.2 mg/kg	163 nM	CCc1ccc(OCc2ccc(CN3CCCCC3)cc2)cc1	
> 10 mg/kg	761 nM	C(=C\c1ccc(OCc2ccc(CN3CCCCC3)cc2)cc1)/c1ccccc1	

ED50 [1]	Ki (Histamine H3 receptor [2])	SMILES	also measured
> 10 mg/kg	95 nM	Fc1cc(OCc2ccc(CN3CCCCC3)cc2)ccc1Cl	
4.8 mg/kg	149 nM	Cc1ccc(OCc2ccc(CN3CCCCC3)cc2)cc1C	
> 10 mg/kg	114 nM	Brc1ccc(OCc2ccc(CN3CCCCC3)cc2)cc1	
10 mg/kg	88 nM	CCCOc1ccc(OCc2ccc(CN3CCCCC3)cc2)cc1	
> 10 mg/kg	124 nM	Clc1ccc(OCc2ccc(CN3CCCCC3)cc2)cc1	
3.1 mg/kg	201 nM	c1cc(CN2CCCCC2)ccc1COc1ccc(C2CCCC2)cc1	
9.6 mg/kg	2.8 nM	c1cc(CN2CCCCC2)ccc1COc1ccc(CN2CCCCC2)cc1	Kb (Histamine H3 receptor [3]): 38 nM
> 10 mg/kg	530 nM	c1ccc(Oc2ccc(OCc3ccc(CN4CCCCC4)cc3)cc2)cc1	
10 mg/kg	90 nM	c1ccc(NCc2ccc(OCc3ccc(CN4CCCCC4)cc3)cc2)cc1	
3.5 mg/kg	92 nM	c1cc(CN2CCCCC2)ccc1COc1ccc2c(c1)CCCC2	
4 mg/kg	27 nM	c1cn(-c2ccc(OCc3ccc(CN4CCCCC4)cc3)cc2)cn1	Kb (Histamine H3 receptor [3]): 15.8 nM
> 10 mg/kg	107 nM	Ic1ccc(OCc2ccc(CN3CCCCC3)cc2)cc1	
4.3 mg/kg	37 nM	CC(=O)c1ccc(OCc2ccc(CN3CCCCCC3)cc2)cc1	Kb (Histamine H3 receptor [3]): 30.9 nM
4.3 mg/kg	257 nM	CCCc1ccc(OCc2ccc(CN3CCCCC3)cc2)cc1	
30 mg/kg	227 nM	c1ccc(OCc2ccc(CN3CCCCC3)cc2)cc1	
3.9 mg/kg	84 nM	CC(=O)c1ccc(OCc2ccc(CN3CCCCC3)cc2)cc1	Kb (Histamine H2 receptor): 10200 nM; Kb (Histamine H3 receptor [3]): 61.7 nM; IC50 [5]: 10400 nM; Kb (Histamine H1 receptor): 4570 nM
2.8 mg/kg	169 nM	CCCCc1ccc(OCc2ccc(CN3CCCCC3)cc2)cc1	
> 10 mg/kg	238 nM	c1ccc(Cc2ccc(OCc3ccc(CN4CCCCC4)cc3)cc2)cc1	
15 mg/kg	123 nM	Fc1ccc(OCc2ccc(CN3CCCCC3)cc2)cc1	

SMILES	ED50 [1]	Ki (Histamine H3 receptor [2])	also measured
O=[N+]([O-])c1ccc(OCCCCCN2CCCC2)cc1	1.1 mg/kg		Ki (Histamine H3 receptor [4]): 39 nM
